Experimental findings from PubChem BioAssay are described below.

A short description of assay [1]: inhibitors of TNFa-induced NFkB p65 translocation, primary screen, imaging, HUVEC, MLSMR starter and 10KST1 sets (AID 438;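 active means inhibition above 20% together with a positive visual image hit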;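 further: compound added about 3h40 before a 20 min TNFalpha stimulation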;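 on inhibition: signal is the nuclear over cytoplasmic p65 intensity ratio per well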). As to conditions: HUVEC TNFa-induced p65 nuclear translocation; cell count: measured here: nuclei count (cytotoxicity indicator), at 2.08 µM; inhibition: at 2 µM, stronger effect = higher value, 0% TNFa-plus-vehicle, 100% no-TNFa wells.
Assay [2] in a line: inhibitors of mutant huntingtin aggregation, primary screen, imaging, exon1htt(103Q)mCFP cells, high-content imaging (AID 483;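 active means visual image review flags a hit and inhibition of aggregation exceeds 20%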;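 further: compound exposure lasted 3 days before fixation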;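 on nuclei count: percent of the per-plate median nuclei count of sample wells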). As to conditions: exon1htt(103Q)mCFP cell line, aggregate imaging, at 2 µM; inhibition of aggregation: stronger effect = higher value; nuclei count: measured here: cell count, toxicity.
The nature of assay [3]: inhibitors of E-selectin induction by TNFa, primary screen, imaging, HUVEC, immunofluorescence, MLSMR starter and 10KST1 sets (AID 487).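 On inhibition: signal is fraction of cell area covered by stained E-selectin grains.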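 On nuclei count: 100% = median nuclei count of all wells on the same plate.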 As to conditions: HUVEC TNFalpha-induced E-selectin immunofluorescence imaging, at 2 µM; inhibition: stronger effect = higher value; nuclei count: measured here: cell number, toxicity.
Assay [4] addresses Voltage-gated potassium channel subunit beta-2 (Rattus norvegicus) (UniProt P62483). The assay can be described thus: KvBeta enzyme negative modulators, primary screen, biochemical, NADPH fluorescence (AID 622;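 active means fluorescence slope higher than the sample average by over 3 SD, cut at about -0.22 in these data, passing the limit was not always enough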;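 further: slope of raw intensity against log time taken from 70 to 1610 s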). Conditions: recombinant KvBeta, 4-cyanobenzaldehyde reduction, at 10 µM, stronger effect = higher value.
Assay [5] has the same target. Kind of assay: KvBeta positive modulators, primary screen, biochemical, NADPH fluorescence (AID 623;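 active means NADPH fluorescence slope more negative than the mean of all samples by about 3 SD, 99.7% confidence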;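 further: fluorescence intensity change per second fitted from 20 to 320 s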). As to conditions: Recombinant KvBeta, NADPH fluorescence decrease slope, 10 min; at 10 µM; stronger effect = lower value.
In assay [6] the target is Muscarinic acetylcholine receptor M4 (Homo sapiens) (UniProt P08173). Kind of assay: compounds altering M4/GIRK thallium flux, either direction, primary screen, M4 allosteric agonist project, cell-based, HEK293 M4/GIRK, BTC-AM (AID 625;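 active means fluorescence slope after compound addition differing from the mean of all tested samples at 99.7% confidence, mostly higher but some lower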;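 further: thallium influx through GIRK channels coupled to M4 in HEK293 cells with BTC-AM dye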). As to conditions: at 10 µM, actives lie on both sides. The essentials: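 System: HEK293 cells with M4 receptor and GIRK channels | Incubation: Cells overnight at 37 °C, BTC-AM loading 1 h, reads 2 min total | Technique: Kinetic BTC-AM fluorescence sampled at 1 Hz, 10 s pre-addition baseline | Measure: Post-addition slope, 15–24 s, of baseline-normalized fluorescence | Control set: Carbachol positive, DMSO negative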

A short description of assay [7]: inhibitors of Sendai virus-induced IRF3 signaling, primary screen, TLR/RLR signaling modifier project, cell-based, Sendai virus stimulus, luciferase, 10K MLSCN set (AID 602276;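 active means inhibition at or above 50% at 10 µM; inactive means inhibition below 50%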;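 further: firefly luciferase from ISG56 promoter only with Renilla not read in this screen; 0% = Sendai virus plus DMSO and 100% = medium plus DMSO without virus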). As to conditions: HEK293 RL24 IRF3 luciferase reporter, at 10 µM, stronger effect = higher value.
A short description of assay [8]: inhibitors of poly I:C-induced TLR3 signaling, primary screen, cell-based, poly I:C stimulus, luciferase, 10K MLSCN set (AID 602277;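 active means inhibition of the reporter signal at or above 50%; inactive means inhibition below 50%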). As to conditions: HEK293-TLR3 RL24 IRF3 luciferase reporter, at 10 µM, stronger effect = higher value. On the technique in general: In a reporter assay the amount or activity of a reporter protein is the signal.

Activity calls are given as the source filed them.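 How the source made its calls, unless noted: active means visually confirmed hit in the image check and inhibition above 20%; inconclusive means visually confirmed hit but inhibition not above 20%; inactive means no visual hit in the image check.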

Chain of Voltage-gated potassium channel subunit beta-2 (Rattus norvegicus) (P62483 whole entry, looked up): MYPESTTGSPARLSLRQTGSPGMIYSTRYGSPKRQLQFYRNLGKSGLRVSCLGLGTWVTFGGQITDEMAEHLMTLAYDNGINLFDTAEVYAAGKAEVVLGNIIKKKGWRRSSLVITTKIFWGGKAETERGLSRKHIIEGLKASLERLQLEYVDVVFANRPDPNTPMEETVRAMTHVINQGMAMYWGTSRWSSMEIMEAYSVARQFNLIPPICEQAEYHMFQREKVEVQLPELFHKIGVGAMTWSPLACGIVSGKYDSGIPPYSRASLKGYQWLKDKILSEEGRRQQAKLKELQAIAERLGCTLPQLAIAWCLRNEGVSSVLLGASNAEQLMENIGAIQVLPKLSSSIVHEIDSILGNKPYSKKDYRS
Chain of Muscarinic acetylcholine receptor M4 (Homo sapiens) (P08173 whole entry, looked up): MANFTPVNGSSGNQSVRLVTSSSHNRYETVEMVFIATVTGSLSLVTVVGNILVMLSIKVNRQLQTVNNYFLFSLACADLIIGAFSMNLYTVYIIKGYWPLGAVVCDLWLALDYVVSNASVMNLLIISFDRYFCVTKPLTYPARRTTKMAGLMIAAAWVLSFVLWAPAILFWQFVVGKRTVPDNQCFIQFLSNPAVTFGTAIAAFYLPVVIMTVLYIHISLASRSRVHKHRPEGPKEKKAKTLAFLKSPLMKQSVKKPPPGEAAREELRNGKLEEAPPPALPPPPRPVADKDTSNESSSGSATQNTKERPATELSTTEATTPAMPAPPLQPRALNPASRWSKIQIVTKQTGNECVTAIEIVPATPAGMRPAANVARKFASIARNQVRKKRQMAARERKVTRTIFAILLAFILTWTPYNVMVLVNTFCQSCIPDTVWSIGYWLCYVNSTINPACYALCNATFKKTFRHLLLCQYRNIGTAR

A word on the inhibition: it is the relative decrease from the control value, in per cent. For `Cc1ccc(C(=O)Nc2nc3c(s2)CCCC3)o1`, in assay [1], the cell count stood at 341. In addition, the inhibition was -4% (inactive) in assay [1], -96.9% (inactive) in assay [3], -30.4% (inactive) in assay [7] and -89.5% (inactive) in assay [8]. Moreover, in assay [2], the inhibition of aggregation was -8.3% (inactive). The results for the nuclei count in assay [2] and in assay [3] were 101% and 120%, respectively. The fluorescence slope in assay [4] is -0.561 (inactive); in assay [6], 0.00262 (inactive). Also, the NADPH fluorescence slope in assay [5] was -4.4e-05 (inactive).
Regarding `Cc1ccccc1NC(=O)C1CCN(c2cnccn2)CC1`, in assay [1], the cell count turned out to be 304. Moreover, the inhibition in assay [1] is 2.2% (inactive); in assay [3], -42.9% (inactive); in assay [7] it was 5.1% (inactive); in assay [8] it was 15.6% (inactive). Moreover, in assay [2], the inhibition of aggregation is -10.2% (inactive). The figures for the nuclei count in assay [2] and in assay [3] were 86.3% and 111%, respectively. In addition, the fluorescence slope in assay [4] was -0.543 (inactive); in assay [6] it was 0.00512 (inactive). Besides, the NADPH fluorescence slope in assay [5] is -1.5e-06 (inactive).
With `CNC(=O)Nc1cccc(C(F)(F)F)c1`, the cell count in assay [1] stood at 299. Further, the inhibition in assay [1] is -3.3% (inactive); in assay [3] it was -46.4% (inactive); in assay [7], 0.0526% (inactive); in assay [8], 4.51% (inactive). The inhibition of aggregation in assay [2] was -31% (inactive). For the same compound, the nuclei count in assay [2] worked out at 97.6%; in assay [3], 130%. Besides, the fluorescence slope was -0.566 (inactive) in assay [4] and 0.00624 (inactive) in assay [6]. The NADPH fluorescence slope in assay [5] was -5.5e-05 (inactive).
For the compound `COc1ccc2c(c1)CCc1c(C(=O)N3CCCc4ccccc43)noc1-2`, the cell count in assay [1] was determined as 419. Besides, the inhibition was -4.5% (inactive) in assay [1], -32.7% (inactive) in assay [3], -24% (inactive) in assay [7] and -75% (inactive) in assay [8]. Also, in assay [2], the inhibition of aggregation is 17.4% (inactive). Besides, the nuclei count is 69.7% in assay [2] and 108% in assay [3]. Further, the fluorescence slope is -0.459 (inactive) in assay [4] and 0.00416 (inactive) in assay [6]. Also, in assay [5], the NADPH fluorescence slope was -0.000351 (inactive).
Consider `Cc1c(NC(=O)C2CCCNC2=O)c(=O)n(-c2ccccc2)n1C` (centres undefined), for which the cell count in assay [1] worked out at 394. The inhibition is -2.2% (inactive) in assay [1], -36.5% (inactive) in assay [3], 11.5% (inactive) in assay [7] and 6.36% (inactive) in assay [8]. Further, the inhibition of aggregation in assay [2] is -1.6% (inactive). In addition, the nuclei count in assay [2] turned out to be 101%; in assay [3], 106%. Moreover, the fluorescence slope in assay [4] was -0.495 (inactive); in assay [6], 0.00472 (inactive). Moreover, in assay [5], the NADPH fluorescence slope is 3.2e-05 (inactive).
Regarding `Cc1oc(-c2ccccc2)cc1C(N)=O`, in assay [1], the cell count was 248. The inhibition was 0% (inactive) in assay [1], 18.6% (inactive) in assay [3], 15.1% (inactive) in assay [7] and 3.48% (inactive) in assay [8]. The inhibition of aggregation in assay [2] is -1.4% (inactive). The nuclei count in assay [2] amounted to 66.5%; in assay [3], 97.7%. Besides, the fluorescence slope in assay [4] is -0.548 (inactive); in assay [6], 0.0055 (inactive). In addition, the NADPH fluorescence slope in assay [5] is -1.8e-05 (inactive).
As for `CCCCCCn1c(SCCCC)nc2c1c(=O)[nH]c(=O)n2C`, the cell count in assay [1] is 384. Also, the inhibition in assay [1] is -8% (inactive); in assay [3], -10.4% (inactive); in assay [7], 0.691% (inactive); in assay [8], 10.6% (inactive). Moreover, the inhibition of aggregation in assay [2] was -12.5% (inactive). Also, the nuclei count in assay [2] came to 101%; in assay [3], 104%. For the same compound, the fluorescence slope in assay [4] was -0.543 (inactive); in assay [6], 0.00572 (inactive). Besides, the NADPH fluorescence slope in assay [5] was -3.9e-05 (inactive).
With `N#Cc1c(N)n(CCNC(=O)c2cccs2)c2nc3ccccc3nc12`, the cell count in assay [1] came out at 578. Further, the inhibition is 10.7% (inactive) in assay [1], 29.4% (inactive) in assay [3], 9.96% (inactive) in assay [7] and -10% (inactive) in assay [8]. In addition, the inhibition of aggregation in assay [2] was 17.7% (inactive). For the same compound, the nuclei count came to 99.9% in assay [2] and 105% in assay [3]. In addition, the fluorescence slope is -0.0517 (inactive) in assay [4] and 0.00574 (inactive) in assay [6]. In assay [5], the NADPH fluorescence slope was -2.6e-05 (inactive).
Consider `Cc1cccc2cc(CN(Cc3nnnn3C3CCCC3)C3CCCCC3)c(=O)[nH]c12`, for which the cell count in assay [1] was found to be 349. The inhibition in assay [1] is 5.8% (inactive); in assay [3], -44% (inactive); in assay [7] it was 7.22% (inactive); in assay [8] it was 21.3% (inactive). Further, the inhibition of aggregation in assay [2] is -3.3% (inactive). Moreover, the nuclei count in assay [2] came to 99.1%; in assay [3] it was 106%. Also, the fluorescence slope in assay [4] was -0.466 (inactive); in assay [6], 0.00597 (inactive). Moreover, in assay [5], the NADPH fluorescence slope is 4.8e-05 (inactive).
Regarding `Cc1ccccc1-c1nc2ccccc2c(=O)n1C1CCS(=O)(=O)C1` (centres undefined), the cell count in assay [1] was found to be 368. Further, the inhibition is 3.8% (inactive) in assay [1], -4.7% (inactive) in assay [3], 21% (inactive) in assay [7] and 31% (inactive) in assay [8]. Besides, in assay [2], the inhibition of aggregation is -7.2% (inactive). In addition, the nuclei count in assay [2] stood at 110%; in assay [3], 102%. Further, the fluorescence slope is -0.614 (inactive) in assay [4] and 0.00582 (inactive) in assay [6]. In addition, in assay [5], the NADPH fluorescence slope was 9.6e-06 (inactive).
Turning to `Cc1ccc(Nc2nc(CSc3nnnn3C)cs2)cc1`, the cell count in assay [1] stood at 549. For the same compound, the inhibition is -15.4% (inactive) in assay [1], 5.9% (inactive) in assay [3], -54.9% (inactive) in assay [7] and 98.7% (active) in assay [8]. In addition, the inhibition of aggregation in assay [2] was 3.7% (inactive). In addition, the nuclei count was 79.2% in assay [2] and 109% in assay [3]. Besides, the fluorescence slope in assay [4] was -0.458 (inactive); in assay [6], 0.00561 (inactive). The NADPH fluorescence slope in assay [5] is -0.000383 (inactive).
In the case of `CCN(CC)c1ccc2c(c1)C(=O)N(C)C2=O`, in assay [1], the cell count came to 580. Moreover, the inhibition is -1.9% (inactive) in assay [1], -49% (inactive) in assay [3], -6.87% (inactive) in assay [7] and -37.5% (inactive) in assay [8]. The inhibition of aggregation in assay [2] is -5.6% (inactive). The nuclei count in assay [2] was found to be 92.2%; in assay [3] it was 104%. Besides, the fluorescence slope in assay [4] is -0.417 (inactive); in assay [6] it was 0.00562 (inactive). Besides, the NADPH fluorescence slope in assay [5] is -6.9e-05 (inactive).
Consider `COC(=O)c1ccc(COc2ncnc3c(Cl)cc(Cl)cc23)o1`, for which the cell count in assay [1] was 406. In addition, the inhibition was -5% (inactive) in assay [1], 59.9% (inactive) in assay [3], 2.59% (inactive) in assay [7] and 1.58% (inactive) in assay [8]. In addition, the inhibition of aggregation in assay [2] was 25.5% (inactive). For the same compound, the nuclei count in assay [2] is 74.4%; in assay [3], 78.8%. The fluorescence slope is -0.433 (inactive) in assay [4] and 0.00494 (inactive) in assay [6]. For the same compound, in assay [5], the NADPH fluorescence slope was -0.000426 (inactive).
As to `O=C(CSc1nc2ccccc2n1CC(=O)N1CCCC1)Nc1nccs1`, the cell count in assay [1] was found to be 676. The inhibition is 1% (inactive) in assay [1], -3.7% (inactive) in assay [3], 2.67% (inactive) in assay [7] and 14% (inactive) in assay [8]. In assay [2], the inhibition of aggregation is -9.6% (inactive). Moreover, the nuclei count in assay [2] worked out at 99.7%; in assay [3] it was 131%. In addition, the fluorescence slope is -0.484 (inactive) in assay [4] and 0.00508 (inactive) in assay [6]. Besides, in assay [5], the NADPH fluorescence slope was -0.000183 (inactive).
